Experimental data from ChEMBL document CHEMBL3774372, “Design, physico-chemical properties and biological evaluation of some new N-[(phenoxy)alkyl]- and N-{2-[2-(phenoxy)ethoxy]ethyl}aminoalkanols as anticonvulsant agents” (Bioorg Med Chem, 2016).
Calls of active or inactive are those of the source.

How the values were obtained:
Rattus norvegicus [1] = assay: Neurotoxicity in rat at 30 mg/kg, po after 1 hr by rotarod test; type: toxicity, organism-based; conditions: in vivo
Rattus norvegicus [2] = assay: Anticonvulsant activity in rat assessed as protection against maximal electric shock-induced seizures at 30 mg/kg, po measured after 1 hr; type: functional, organism-based
Summary of the method: (§1)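 Rats dosed ip or orally as 0.5% methylcellulose suspension; maximal electroshock at listed time. Protection = abolition of hindlimb tonic extension; 4 rats per group, scored protected/tested.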

Mus musculus [3] = assay: Anticonvulsant activity in mouse assessed as protection against maximal electric shock-induced seizures at 3 mg/kg, ip measured after 0.5 hrs; type: functional, organism-based
Summary of the method: (§2)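 Mice dosed ip with suspension in 0.5% methylcellulose; maximal electroshock applied at the listed time after dosing. Protection = abolition of hindlimb tonic extension component of seizure; reported as animals protected/animals tested.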

Mus musculus [4] = assay: Anticonvulsant activity in mouse assessed as protection against subcutaneous pentylenetetrazol-induced seizures at 30 mg/kg, ip measured after 4 hrs; type: functional, organism-based
Summary of the method: (§3)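 Mice dosed ip as 0.5% methylcellulose suspension; pentylenetetrazole 85 mg/kg in 0.9% NaCl injected subcutaneously into posterior midline, animals watched at least 30 min. Protection = no threshold seizure (single clonic spasm episode lasting ≥5 s); scored protected/tested.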

Mus musculus [5] = assay: Neurotoxicity in mouse at 300 mg/kg, ip after 0.5 hrs by rotarod test; type: toxicity, organism-based; conditions: in vivo
Summary of the method: (§4)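 Mice were dosed ip with compound suspended in 0.5% methylcellulose. Rotarod: a 1 in. knurled rod turning at 6 rpm. Neurotoxicity was scored as failure to stay on the rod for at least 1 min in each of three trials. Results are given as the number of animals affected out of the number tested.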

Rattus norvegicus [6] = assay: Neurotoxicity in rat at 30 mg/kg, po after 4 hrs by rotarod test; type: toxicity, organism-based; conditions: in vivo
Rattus norvegicus [7] = assay: Neurotoxicity in rat at 30 mg/kg, po after […] by rotarod test; type: toxicity, organism-based; conditions: in vivo
Mus musculus [8] = assay: Anticonvulsant activity in mouse assessed as protection against subcutaneous pentylenetetrazol-induced seizures at 100 mg/kg, ip measured after 4 hrs; type: functional, organism-based; summary of the method: as §3
Mus musculus [9] = assay: Neurotoxicity in mouse at 30 mg/kg, ip after 0.5 hrs by rotarod test; type: toxicity, organism-based; conditions: in vivo; summary of the method: as §4
Mus musculus [10] = assay: Anticonvulsant activity in mouse assessed as protection against maximal electric shock-induced seizures at 30 mg/kg, ip measured after 4 hrs; type: functional, organism-based; summary of the method: as §2
Rattus norvegicus [11] = assay: Neurotoxicity in rat at 30 mg/kg, po after 0.5 hrs by rotarod test; type: toxicity, organism-based; conditions: in vivo
Mus musculus [12] = assay: Anticonvulsant activity in mouse assessed as protection against maximal electric shock-induced seizures at 100 mg/kg, ip measured after 4 hrs; type: functional, organism-based; summary of the method: as §2
Rattus norvegicus [13] = assay: Anticonvulsant activity in rat assessed as protection against maximal electric shock-induced seizures at 30 mg/kg, po measured after 2 hrs; type: functional, organism-based; summary of the method: as §1
Mus musculus [14] = assay: Anticonvulsant activity in mouse assessed as protection against maximal electric shock-induced seizures at 30 mg/kg, ip measured after 0.5 hrs; type: functional, organism-based; summary of the method: as §2
Mus musculus [15] = assay: Neurotoxicity in mouse at 100 mg/kg, ip after 0.5 hrs by rotarod test; type: toxicity, organism-based; conditions: in vivo; summary of the method: as §4
Mus musculus [16] = assay: Anticonvulsant activity in mouse assessed as protection against subcutaneous pentylenetetrazol-induced seizures at 30 mg/kg, ip measured after 0.5 hrs; type: functional, organism-based; summary of the method: as §3
Rattus norvegicus [17] = assay: Neurotoxicity in rat at 30 mg/kg, po after 2 hrs by rotarod test; type: toxicity, organism-based; conditions: in vivo
Rattus norvegicus [18] = assay: Anticonvulsant activity in rat assessed as protection against maximal electric shock-induced seizures at 30 mg/kg, po measured after 0.5 hrs; type: functional, organism-based; summary of the method: as §1
Mus musculus [19] = assay: Neurotoxicity in mouse at 30 mg/kg, ip after 4 hrs by rotarod test; type: toxicity, organism-based; conditions: in vivo; summary of the method: as §4
Mus musculus [20] = assay: Neurotoxicity in mouse at 100 mg/kg, ip after 4 hrs by rotarod test; type: toxicity, organism-based; conditions: in vivo; summary of the method: as §4
Mus musculus [21] = assay: Anticonvulsant activity in mouse assessed as protection against maximal electric shock-induced seizures at 100 mg/kg, ip measured after 0.5 hrs; type: functional, organism-based; summary of the method: as §2
Vibrio harveyi [22] = assay: Antimutagenic activity against Vibrio harveyi BB7M assessed as inhibition of NQNO-induced mutagenicity after 48 hrs; type: functional
Summary of the method: (§5)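 V. harveyi cultures grown exponentially to A600 0.1 at 30 °C, exposed to test compound for 15 min, then to NQNO, and grown on to A600 0.3–0.4. 5 × 10⁶ cells plated on BOSS agar with neomycin (100, final). Neomycin-resistant colonies counted after 48 h at 30 °C. Result given as % inhibition of NQNO mutagenicity; three independent repeats.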

Vibrio harveyi [23] = assay: Mutagenicity in Vibrio harveyi BB7X assessed as number of colonies after 48 hrs (reference value: 15 to 16 no_unit); type: ADME, organism-based; conditions: in vivo
Summary of the method: (§6)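 Vibrio harveyi mutagenicity test: test compound was added to exponentially growing cultures (A600 = 0.1, 30 °C) and grown to OD600 0.3–0.4. Then 5 × 10^6 cells were plated on BOSS agar with neomycin (final 100 µg/mL) and incubated 48 h at 30 °C. Neomycin-resistant colonies were counted. Triplicate; controls were water, DMSO and NQNO 40 ng/mL.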

Vibrio harveyi [24] = assay: Antimutagenic activity against Vibrio harveyi BB7XM assessed as inhibition of NQNO-induced mutagenicity after 48 hrs; type: functional; summary of the method: as §5
Vibrio harveyi [25] = assay: Antimutagenic activity against Vibrio harveyi BB7X assessed as inhibition of NQNO-induced mutagenicity after 48 hrs; type: functional; summary of the method: as §5
Rattus norvegicus [26] = assay: Anticonvulsant activity in rat assessed as protection against maximal electric shock-induced seizures at 30 mg/kg, po measured after 4 hrs; type: functional, organism-based; summary of the method: as §1
Rattus norvegicus [27] = assay: Anticonvulsant activity in rat assessed as protection against maximal electric shock-induced seizures at 30 mg/kg, po measured after […]; type: functional, organism-based
Vibrio harveyi [28] = assay: Mutagenicity in Vibrio harveyi BB7 assessed as number of colonies after 48 hrs (reference value: 13 to 14 no_unit); type: ADME, organism-based; conditions: in vivo; summary of the method: as §6
Vibrio harveyi [29] = assay: Antimutagenic activity against Vibrio harveyi BB7 assessed as inhibition of NQNO-induced mutagenicity after 48 hrs; type: functional; summary of the method: as §5
Mus musculus [30] = assay: Anticonvulsant activity in mouse assessed as protection against subcutaneous pentylenetetrazol-induced seizures at 100 mg/kg, ip measured after 0.5 hrs; type: functional, organism-based; summary of the method: as §3
Vibrio harveyi [31] = assay: Mutagenicity in Vibrio harveyi BB7XM assessed as number of colonies after 48 hrs (reference value: 14 no_unit); type: ADME, organism-based; conditions: in vivo; summary of the method: as §6
Vibrio harveyi [32] = assay: Mutagenicity in Vibrio harveyi BB7M assessed as number of colonies after 48 hrs (reference value: 13 to 14 no_unit); type: ADME, organism-based; conditions: in vivo; summary of the method: as §6

Compound | Activity (Rattus norvegicus [1]) | Activity (Mus musculus [4]) | Activity (Mus musculus [5]) | Activity (Rattus norvegicus [6]) | Activity (Rattus norvegicus [7]) | Activity (Mus musculus [8]) | Activity (Mus musculus [9]) | Activity (Mus musculus [10]) | Activity (Rattus norvegicus [11]) | Activity (Mus musculus [12]) | Activity (Rattus norvegicus [13]) | Activity (Mus musculus [14]) | Activity (Mus musculus [15]) | Activity (Mus musculus [16]) | Activity (Rattus norvegicus [17]) | Activity (Mus musculus [19]) | Activity (Mus musculus [20]) | Activity (Mus musculus [21]) | Activity (Vibrio harveyi [23]) | Activity (Mus musculus [30]) | further results
Cc1cc(C)c(OCCN[C@@H]2CCCC[C@H]2O)c(C)c1 (racemic) | Non-toxic | inactive | Toxic | Non-toxic | Non-toxic | inactive | Non-toxic | inactive | Non-toxic | inactive | inactive | Active | Toxic | inactive | Non-toxic | Non-toxic | Non-toxic |  |  |  | Activity (Rattus norvegicus [2]): inactive; Activity (Mus musculus [3]): inactive; Activity (Rattus norvegicus [18]): inactive
Cc1cccc(C)c1OCCOCCN[C@@H]1CCCC[C@H]1O (racemic) | Non-toxic | inactive | Toxic | Non-toxic | Non-toxic | inactive | Non-toxic | inactive | Non-toxic | inactive | inactive | inactive | Non-toxic | inactive | Non-toxic | Non-toxic | Non-toxic | Active | 25 | inactive | inhibition (INH) (Vibrio harveyi [22]): 75%; inhibition (INH) (Vibrio harveyi [24]): 33%; inhibition (INH) (Vibrio harveyi [25]): 52%; Activity (Rattus norvegicus [26]): inactive; Activity (Rattus norvegicus [27]): inactive; Activity (Vibrio harveyi [28]): 29; inhibition (INH) (Vibrio harveyi [29]): 82%; Activity (Vibrio harveyi [31]): 22; Activity (Vibrio harveyi [32]): 26; Activity (Rattus norvegicus [18]): inactive
CCC(CO)NCCOc1cccc(C)c1C (centres undefined) |  | inactive |  |  |  | inactive | Non-toxic | inactive |  | inactive |  | inactive | Toxic | inactive |  | Non-toxic | Non-toxic | Active |  | inactive | 
Cc1cc(C)c(OCCN[C@H]2CC[C@H](O)CC2)c(C)c1 | Non-toxic | inactive | Toxic | Non-toxic | Non-toxic |  | Non-toxic | inactive | Non-toxic | inactive | inactive | inactive |  | inactive | Non-toxic | Non-toxic | Non-toxic | Active |  | inactive | Activity (Rattus norvegicus [2]): inactive; Activity (Rattus norvegicus [27]): inactive; Activity (Rattus norvegicus [18]): inactive
Cc1cccc(OCCCNC(C)CO)c1C (centres undefined) |  | inactive | Toxic |  |  | inactive | Non-toxic | inactive |  | inactive |  | inactive | Toxic | inactive |  | Non-toxic | Non-toxic | Active |  | inactive | 
Cc1cccc(OCCNC(C)(C)CO)c1C |  | inactive | Toxic |  |  | inactive | Non-toxic | inactive |  | inactive |  | inactive |  | inactive |  | Non-toxic | Non-toxic | Active |  | inactive | 
Cc1cccc(OCCOCCN[C@H]2CC[C@H](O)CC2)c1C |  |  |  |  |  |  |  |  |  |  |  |  |  |  |  |  |  |  | 27 |  | Activity (Vibrio harveyi [28]): 22; Activity (Vibrio harveyi [31]): 20; Activity (Vibrio harveyi [32]): 25
Cc1cccc(C)c1OCCOCCN1CCC(O)CC1 |  | inactive | Toxic |  |  | inactive | Non-toxic | inactive |  | inactive |  | inactive |  | inactive |  | Non-toxic | Non-toxic |  | 16 |  | inhibition (INH) (Vibrio harveyi [22]): 34%; inhibition (INH) (Vibrio harveyi [24]): 26%; inhibition (INH) (Vibrio harveyi [25]): 12%; Activity (Vibrio harveyi [28]): 22; inhibition (INH) (Vibrio harveyi [29]): 84%; Activity (Vibrio harveyi [31]): 26; Activity (Vibrio harveyi [32]): 18
Cc1ccc(OCCN[C@H](C)CO)c(C)c1 |  |  |  |  |  |  |  |  |  |  |  |  |  |  |  |  |  |  | 17 |  | Activity (Vibrio harveyi [28]): 22; Activity (Vibrio harveyi [31]): 23; Activity (Vibrio harveyi [32]): 26
Cc1cccc(OCCNC(C)CO)c1C (centres undefined) |  | inactive | Toxic |  |  | inactive | Non-toxic | inactive |  | inactive |  | inactive |  | inactive |  | Non-toxic | Non-toxic | Active |  | inactive | 
CCC(CO)NCCCOc1cccc(C)c1C (centres undefined) |  | inactive | Toxic |  |  | inactive | Non-toxic | inactive |  | inactive |  | inactive | Toxic | inactive |  | Non-toxic | Non-toxic | Active |  | inactive | 
Cc1cc(C)c(OCCNC(C)CO)c(C)c1 (centres undefined) | Non-toxic | inactive | Toxic | Non-toxic | Non-toxic | inactive | Non-toxic | inactive | Non-toxic | inactive | inactive | inactive | Toxic | inactive | Non-toxic | Non-toxic | Non-toxic | Active |  | inactive | Activity (Rattus norvegicus [2]): inactive; Activity (Rattus norvegicus [26]): inactive
